Source: PubChem
Shown are actives, neighbours in structure and some others; about 2.5% of the full set was active somewhere.
TRPC4 inh: blocks the mouse TRPC4 cation channel; Q9QUQ5; HEK293 TRPC4beta/mu-opioid, DAMGO-evoked Fluo4 calcium flux; hits give low values; B-score at 10 µM; hit rate 0.39% among 300,000;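 active means B-score over 3 SD under the library average, no early fluorescence shift, positive overall ratio signal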
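System: stable TRPC4beta/mu-opioid receptor HEK293 cells; Dosing: single-point compound dosing; Measured by: Fluo4 Ca2+ flux fluorescence; Read-out basis: per-well B score of integrated baseline-normalized Fluo4 ratio.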
Platelet DG rel: platelet dense granule release activity. human platelet-rich plasma, SFLLRN dense granule ATP release, luminescence. inhibition, %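 (compounds screened at 7.5 µM in platelet-rich plasma)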. hit rate 0.22% among 300,000. AID 1663;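 active means mean replicate score, as percent of positive control, at or above 50; inconclusive means mean below 50 but at least one replicate at or above 50; inactive means mean and every replicate below 50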
TRPC4 PAM: allosteric potentiators of mouse TRPC4 channel; HEK293 TRPC4beta/mu-opioid, DAMGO EC20, Fluo-4 Ca2+ flux; hits give high values; B-score at 10 µM; hit rate 0.42% among 310,000; AID 2227;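 active means B-score of calcium response area above 5 SD of library B-scores, with initial fluorescence ratio within 5 SD of library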;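 further: B-score of integrated fluorescence ratio over time as area under calcium response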
TRPC6 act: activates the mouse TRPC6 cation channel; Q61143; HEK293-TRPC6 membrane potential dye fluorescence; hits give high values; B-score at 10 µM; hit rate 0.13% among 310,000; AID 2550;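 active means B-score of the integrated fluorescence ratio above library mean plus 3 SD, and starting fluorescence ratio within library mean plus 5 SD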;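 further: higher score means more depolarization so channel activation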
TRPC6 inhibitor: blocks the mouse TRPC6 cation channel | B-score at 10 µM | HEK293-TRPC6, membrane potential dye, ACh-evoked depolarization; hits give low values | hit rate 1.1% among 310,000 | Q61143;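 active means B-score under library mean minus 3 SD, initial fluorescence not abnormally high, positive integrated signal ratio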;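 further: B-score derived from integrated fluorescence ratio over the kinetic read; more negative B-score means stronger inhibition of depolarization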
TRPC4 agonist: TRPC4 (mouse) channel activation | Q9QUQ5 | hit rate 0.49% among 310,000 | B-score at 10 µM | HEK293 TRPC4beta/mu-opioid, Fluo4 calcium fluorescence; hits give high values;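 active means B-score above 5 SD of library B-scores, and initial fluorescence ratio not above library mean plus 5 SD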;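 further: positive B-score marks a calcium rise read as TRPC4 activation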
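system = HEK293 cells stably co-expressing mouse TRPC4beta and mu-opioid receptor | schedule = Fluo4 dye loading 45 min at room temperature, 110 s recording | measure = B-scored integrated calcium fluorescence ratio | signal = Fluo4 calcium-sensitive dye fluorescence, kinetic, 1 Hz baseline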
Numbers without * were called inactive; i = inactive; ? = inconclusive; . = no result given; ! = a repeat was not active.

SMILES	TRPC4 inh	Platelet DG rel	TRPC4 PAM	TRPC6 act	TRPC6 inhibitor	TRPC4 agonist
Cn1cccc1CNC(=O)Nc1ccccc1	i	4	i	i	i	i
COc1ccc(C(CNC(=O)c2cccc3cccnc23)N(C)C)cc1 (stereo unspecified)	-7*	14	i	i	i	108*
Cc1ccccc1OCC(=O)Nc1cc(S(=O)(=O)N2CCCCC2)ccc1N1CCN(C)CC1	i	-1	i	i	i	84*
Cc1ccc(C)c(C(=O)OCC(=O)N(C)c2ccccc2)c1	i	-2	i	i	i	i
C=CCC1(N(C(C)=O)c2ccccc2)CCCCC1	i	1	i	i	i	i
Cc1ccc(-n2cc(CN3CCN(c4ccccn4)CC3)c(-c3ccc(F)cc3)n2)cc1	i	4	i	i	i	i
CC(C)S(=O)(=O)c1csc(C(=O)Nc2ccc(F)cc2)c1N	i	57*	i	i	i	i
CN(C)c1ccc(C(CNC(=O)Cc2cccc3ccccc23)N(C)C)cc1 (stereo unspecified)	i	-7	i	i	i	77*
CN(C1CCCCC1)S(=O)(=O)c1cc2c(cc1Cl)NC(=O)CO2	i	-8	i	i	i	i
O=C1CC(O)(C(F)(F)F)Oc2c1ccc1ccccc21 (stereo unspecified)	i	-3	i	i	i	142*
CCOC(=O)C1CCN(CC(O)COc2ccc(C(C)(C)C)cc2)CC1 (stereo unspecified)	-6*	-17	i	i	i	i
O=C(O)c1ccc(N/N=C/c2ccc(-c3cccc(Cl)c3)o2)cc1	-6*	-3	i	i	i	i
COc1ccc(CSCCN)cc1Cl	i	4	i	i	i	103*
CCOc1ccc(N=CNc2ccc(OCC)cc2)cc1	i	-5	15*	i	i	i
Cc1cc(OCC(=O)N2CCOCC2)ccc1NC(=O)c1ccccc1C	i	0	i	i	i	i
Cc1ccc(CNc2ccc3c(c2)ncn3C(C)C)cc1	i	4	i	i	i	45*
COc1ccc(C(=O)NNC(=S)NC(=O)c2ccc(OC)cc2)cc1	i	3	i	i	i	78*
CCOc1ccc(C2CC(=O)N(Nc3ccc([N+](=O)[O-])cc3[N+](=O)[O-])C2=O)cc1 (stereo unspecified)	i	3	i	i	i	i
Cc1ccc(OCc2nnc(NC(=O)c3cccnc3)s2)cc1	i	4	i	i	i	i
O=C(N/N=C/c1ccc(O)cc1)c1csc2c1CCCC2	i	-4	i	i	i	i
N=c1ccn(Cc2ccc(Cl)c(Cl)c2)cc1	i	2	i	i	i	61*
C=CCNc1nc(N2CCCC2)nc2ccccc12	-7*	-10	i	i	i	i
CCOc1ccc(CN2C(=O)CC(=O)N(S(=O)(=O)c3ccc(OCC)cc3)C2=O)cc1	i	-4	i	i	i	i
O=C(COc1ccccc1)c1cn(CC(=O)N2CCCC2)c2ccccc12	i	5	i	i	i	i
COc1cc(C2c3c(-c4ccccc4)n[nH]c3C(=O)N2c2ccccc2)ccc1O (stereo unspecified)	i	1	14*	i	i	i
SMILES	TRPC4 inh	Platelet DG rel	TRPC4 PAM	TRPC6 act	TRPC6 inhibitor	TRPC4 agonist
O=C(NNC(=S)NC(=O)c1ccccc1[N+](=O)[O-])c1ccccc1[N+](=O)[O-]	i	11	i	i	i	i
Cc1[nH]n(-c2ccc([N+](=O)[O-])cc2)c(=O)c1C=NCCN1CCN(C(=O)c2ccccc2)CC1	i	0	i	i	i	i
Clc1ccc(-c2ccc(CNCc3ccccn3)o2)cc1	i	4	i	i	i	i
COc1cc(CNc2ccc3[nH]c(=O)[nH]c3c2)ccc1OCc1ccccc1Cl	i	19	12*	i	i	i
COc1cccc(CC(=O)Nc2nc(-c3ccc(F)c(F)c3)cs2)c1	i	3	i	i	i	i
O=C(NC1CC1)C1=C[C@H](C2CCCCC2)C[C@H](OCc2ccc(CO)cc2)O1	-6*	-3	i	i	i	249*
O=[N+]([O-])c1ccc(/C=N/Nc2nc(N3CCCCC3)nc(N3CCCCC3)n2)o1	i	2	22*	i	i	i
Fc1ccc2[nH]c3c(N4CCc5ccccc5C4)ncnc3c2c1	i	1	i	i	i	i
CCCCCCCc1nc2sc3c(c2c(=O)n1N)CC(C)(C)OC3	i	-2	i	i	i	i
CNC[C@@H](Cc1ccccc1)NC[C@@H](CC1CCCCC1)NCCCc1ccccc1	i	3	i	i	i	77*
CC1CCCCN1S(=O)(=O)c1csc(C(N)=O)c1 (stereo unspecified)	i	-1	i	i	i	i
CS(=O)(=O)N(CC(=O)Nc1ccc2c(c1)OCCO2)Cc1ccc(Cl)cc1	i	.	i	i	i	i
COCCn1c(SCc2ccccc2F)nc2ccccc2c1=O	-6*	2	i	i	i	i
Cn1c(CNC(=O)CNC(=O)c2cccc(F)c2)cc(=O)n(C)c1=O	i	-2	i	i	i	i
COc1ccc(C(CNC(=O)CSc2ccccc2C)N(C)C)cc1 (stereo unspecified)	i	1	i	i	i	116*
O=C(c1ccc(COc2ccccc2Br)cc1)N1CCCCCC1	i	-2	12*	i	i	i
CCOC(=O)c1c(NC(=O)COC(=O)Cn2cnc3c2c(=O)n(C)c(=O)n3C)sc(C)c1CC	-7*	-10	i	i	i	i
COCCn1c(SCC(=O)Nc2ccc(S(N)(=O)=O)cc2)nc2ccccc21	i	5	i	i	i	i
Cc1ccc(C)c(N(CC(=O)NC2CCCC2)C(=O)c2csnn2)c1	-10*	14	i	i	i	70*
NC(=O)c1nsc(C(=O)N(Cc2ccc(F)cc2)C(C(=O)NC2CCCC2)c2ccco2)c1N (stereo unspecified)	-7*	-6	i	i	i	i
Cc1cccc(NC2CCCCC2NS(=O)(=O)c2ccccc2)c1 (stereo unspecified)	i	-10	13*	i	i	i
C=CCc1ccccc1OCC(O)CN1CCN(Cc2ccc3c(c2)OCO3)CC1 (stereo unspecified)	-7*!	0	i	i	i	i
